Calls of active or inactive are those of the source. The calls are words filed in the database; no cut-off is given here.
Tests used:
[1] = Stability of the compound in PBS with 3% DMSO; assay type: physicochemical; conditions: buffer
[2] = Induction of NO release in pH 7.4 PBS irradiated with 7 mW/cm2 light at 10 uM after 0.5 hrs by amperometric detection assay
Method in brief: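 NO release recorded during alternating light (λexc 405 nm) and dark cycles. Solution at 10 μM in PBS (pH 7.4, 10 mM, 3% DMSO), with or without 18 μM ct-DNA.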

[3] = organism: Bos taurus; assay: Binding affinity to calf thymus duplex DNA at 10 uM by fluorescence spectroscopic method
[4] = system: H9c2; assay: Cytotoxicity against 7 mW/cm'2 irradiated rat H9c2 cells at 5 uM coadministered with DOX measured after 20 mins by spectrophotometric method; assay type: cell-based; conditions: h9c2, 20 min
Method in brief: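 Cells (M14 melanoma, human fibroblasts or rat H9c2 cardiomyocytes) kept 20 min at room temperature in PBS under 400 nm light (7 mW/cm2), alone or with 5 μM compound, given alone or with equimolar 5 μM doxorubicin. Damage read as extracellular LDH release. Triplicate measurements, n = 3.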

[5] = system: H9c2; assay: Dark toxicity against rat H9c2 cells at 5 uM measured after 20 mins co-incubated with doxorubicin by spectrophotometric method; assay type: cell-based; conditions: h9c2, 20 min
Method in brief: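 Cells (M14 melanoma, human fibroblasts or rat H9c2 cardiomyocytes) kept 20 min at room temperature in PBS in the dark, with 5 μM compound, given alone or with equimolar 5 μM doxorubicin. Cytotoxicity read as extracellular LDH release. Triplicate measurements, n = 3.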

[6] = molecular target: Multidrug resistance-associated protein 1 (Homo sapiens, UniProt P33527); assay: Inhibition of MRP1 in 7 mW/cm'2 irradiated human M14 cells assessed as nitration of tyrosine in MRP1 at 5 uM measured after 20 mins in presence of doxorubicin by immunoblotting
Multidrug resistance-associated protein 1, sequence (P33527 whole entry): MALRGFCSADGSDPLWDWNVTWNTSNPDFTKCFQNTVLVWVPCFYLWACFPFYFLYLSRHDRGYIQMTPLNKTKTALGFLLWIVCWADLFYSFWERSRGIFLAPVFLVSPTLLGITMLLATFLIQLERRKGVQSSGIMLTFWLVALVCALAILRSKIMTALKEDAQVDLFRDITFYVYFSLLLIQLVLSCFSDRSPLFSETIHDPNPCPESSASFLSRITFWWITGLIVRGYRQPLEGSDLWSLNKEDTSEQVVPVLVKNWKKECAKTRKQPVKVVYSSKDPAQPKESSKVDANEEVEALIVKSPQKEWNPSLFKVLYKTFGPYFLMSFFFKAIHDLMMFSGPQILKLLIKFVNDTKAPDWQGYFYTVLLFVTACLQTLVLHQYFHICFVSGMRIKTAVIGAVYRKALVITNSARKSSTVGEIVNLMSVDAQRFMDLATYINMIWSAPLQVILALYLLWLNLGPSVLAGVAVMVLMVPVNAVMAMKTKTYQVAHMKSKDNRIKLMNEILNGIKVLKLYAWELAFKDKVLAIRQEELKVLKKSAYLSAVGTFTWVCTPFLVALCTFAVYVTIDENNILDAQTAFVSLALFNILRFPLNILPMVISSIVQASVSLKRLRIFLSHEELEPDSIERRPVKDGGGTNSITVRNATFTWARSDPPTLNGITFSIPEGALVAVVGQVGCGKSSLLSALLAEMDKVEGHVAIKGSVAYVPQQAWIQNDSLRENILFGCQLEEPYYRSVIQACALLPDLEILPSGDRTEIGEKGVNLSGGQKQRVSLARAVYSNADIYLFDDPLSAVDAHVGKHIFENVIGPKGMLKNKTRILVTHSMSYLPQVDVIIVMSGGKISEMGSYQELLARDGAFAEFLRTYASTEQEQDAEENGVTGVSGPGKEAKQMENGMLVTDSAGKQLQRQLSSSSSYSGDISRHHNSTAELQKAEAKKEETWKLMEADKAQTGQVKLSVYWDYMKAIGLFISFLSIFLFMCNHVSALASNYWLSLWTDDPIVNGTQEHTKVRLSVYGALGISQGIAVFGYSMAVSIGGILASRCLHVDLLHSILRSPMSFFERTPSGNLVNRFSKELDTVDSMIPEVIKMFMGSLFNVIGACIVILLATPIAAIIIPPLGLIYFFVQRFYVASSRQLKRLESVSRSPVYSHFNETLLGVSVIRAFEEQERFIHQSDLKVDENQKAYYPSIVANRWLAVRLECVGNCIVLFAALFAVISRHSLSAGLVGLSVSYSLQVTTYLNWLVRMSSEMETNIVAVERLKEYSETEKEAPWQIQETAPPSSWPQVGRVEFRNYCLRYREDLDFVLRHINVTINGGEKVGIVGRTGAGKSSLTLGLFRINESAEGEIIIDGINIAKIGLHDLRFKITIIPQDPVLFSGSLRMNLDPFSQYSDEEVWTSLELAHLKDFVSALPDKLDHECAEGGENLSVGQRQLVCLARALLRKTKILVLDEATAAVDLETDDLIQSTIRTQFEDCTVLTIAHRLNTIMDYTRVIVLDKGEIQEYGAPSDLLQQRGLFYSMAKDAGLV
Method in brief: (§1)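 M14 melanoma cells held 20 min at room temperature in PBS under 400 nm light (7 mW/cm2) with 5 μM compound, alone or with equimolar doxorubicin. Nitrated ABC transporters (Pgp, MRP1, MRP4, BCRP) detected by immunoblot.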

[7] = molecular target: T1, ATP-binding cassette sub-family C member 4 (Homo sapiens, UniProt O15439); assay: Inhibition of MRP4 in 7 mW/cm'2 irradiated human M14 cells assessed as nitration of tyrosine in MRP4 at 5 uM measured after 20 mins in presence of doxorubicin by immunoblotting; method in brief: as §1
T1 sequence (O15439 whole entry): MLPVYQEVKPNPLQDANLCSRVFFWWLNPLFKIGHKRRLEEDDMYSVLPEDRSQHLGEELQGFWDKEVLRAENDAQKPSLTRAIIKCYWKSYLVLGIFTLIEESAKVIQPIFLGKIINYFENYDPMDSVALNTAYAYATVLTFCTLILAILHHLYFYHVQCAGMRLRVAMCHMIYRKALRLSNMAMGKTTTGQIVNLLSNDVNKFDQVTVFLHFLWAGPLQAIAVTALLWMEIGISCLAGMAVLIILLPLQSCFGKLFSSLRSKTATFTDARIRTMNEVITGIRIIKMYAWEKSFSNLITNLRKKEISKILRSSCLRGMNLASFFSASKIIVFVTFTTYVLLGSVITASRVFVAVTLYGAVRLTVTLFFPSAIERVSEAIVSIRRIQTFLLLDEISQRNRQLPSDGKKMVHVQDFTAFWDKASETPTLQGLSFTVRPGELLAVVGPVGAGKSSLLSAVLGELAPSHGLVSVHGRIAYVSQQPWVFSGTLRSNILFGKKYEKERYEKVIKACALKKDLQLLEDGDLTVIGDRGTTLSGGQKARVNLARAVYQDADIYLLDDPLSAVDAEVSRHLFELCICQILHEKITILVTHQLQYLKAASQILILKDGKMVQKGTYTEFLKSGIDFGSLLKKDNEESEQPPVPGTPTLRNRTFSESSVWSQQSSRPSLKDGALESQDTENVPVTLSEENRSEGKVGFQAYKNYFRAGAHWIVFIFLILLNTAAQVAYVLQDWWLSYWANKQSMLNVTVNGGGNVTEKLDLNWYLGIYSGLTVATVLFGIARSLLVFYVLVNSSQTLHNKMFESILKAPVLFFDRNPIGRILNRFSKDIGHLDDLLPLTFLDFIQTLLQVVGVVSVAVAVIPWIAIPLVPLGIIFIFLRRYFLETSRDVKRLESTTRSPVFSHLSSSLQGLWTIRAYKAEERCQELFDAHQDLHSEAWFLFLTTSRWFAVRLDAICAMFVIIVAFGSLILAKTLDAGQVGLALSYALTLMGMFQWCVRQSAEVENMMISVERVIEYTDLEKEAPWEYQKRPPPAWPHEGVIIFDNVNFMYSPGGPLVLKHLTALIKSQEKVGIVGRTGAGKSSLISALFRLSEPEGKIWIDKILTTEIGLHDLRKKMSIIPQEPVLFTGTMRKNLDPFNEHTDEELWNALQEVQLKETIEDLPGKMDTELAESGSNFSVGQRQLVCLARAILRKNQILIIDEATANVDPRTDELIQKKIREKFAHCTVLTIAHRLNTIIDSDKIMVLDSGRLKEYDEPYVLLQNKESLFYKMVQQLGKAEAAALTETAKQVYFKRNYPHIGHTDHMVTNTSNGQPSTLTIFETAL

[8] = organism: Homo sapiens; assay: Inhibition of Pgp in 7 mW/cm'2 irradiated human M14 cells assessed as reduction in ATPase activity at 5 uM measured after 20 mins in presence of doxorubicin by immunoblotting
Method in brief: (§2)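 M14 melanoma cells held 20 min at room temperature in PBS under 400 nm light (7 mW/cm2) with 5 μM compound, alone or with equimolar doxorubicin. Transporter ATPase activity then measured; n = 3.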

[9] = molecular target: T1, ATP-binding cassette sub-family C member 4; assay: Inhibition of MRP4 in 7 mW/cm'2 irradiated human M14 cells assessed as reduction in ATPase activity at 5 uM measured after 20 mins in presence of doxorubicin by immunoblotting; method in brief: as §2

**Q.** Which Stability [1] does the source give for COc1cccc2c1C(=O)c1c(O)c3c(c(O)c1C2=O)C[C@@](O)(C(=O)COC(=O)c1ccc(C(=O)NCCCNc2ccc([N+](=O)[O-])c(C(F)(F)F)c2)cc1)C[C@@H]3O[C@H]1C[C@H](N)[C@H](O)[C@H](C)O1.Cl here?
**A.** Stable

**Q.** What about the Activity [2] of the same compound?
**A.** Active

**Q.** What about the Activity [3] of the same compound?
**A.** Active

**Q.** For NCCCNc1ccc([N+](=O)[O-])c(C(F)(F)F)c1, which Activity [4] is on record?
**A.** Non-Toxic

**Q.** What about the Activity [5] of the same compound?
**A.** Non-Toxic

**Q.** And the “inhibition (INH)” value [6]?
**A.** Active

**Q.** And the “inhibition (INH)” value [7]?
**A.** Active

**Q.** What about the inhibition [8] of the same compound?
**A.** Active

**Q.** What about the “inhibition (INH)” value [9] of the same compound?
**A.** Active
